Sampled rows, rich in hits. Any-hit rate of the full collection: about 3.5%.
FLuc inh counter: Photinus pyralis luciferase inhibition counter-screen; ATPLite firefly luciferase biochemical luminescence, 10 min; AID 1006; P08659; inhibition, % at 10 µM; 200,000 compounds, 1.5% hits;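 active means inhibition above about 50% when tested at 10 µM, limit read from the data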
Target sequence (P08659 whole entry, looked up): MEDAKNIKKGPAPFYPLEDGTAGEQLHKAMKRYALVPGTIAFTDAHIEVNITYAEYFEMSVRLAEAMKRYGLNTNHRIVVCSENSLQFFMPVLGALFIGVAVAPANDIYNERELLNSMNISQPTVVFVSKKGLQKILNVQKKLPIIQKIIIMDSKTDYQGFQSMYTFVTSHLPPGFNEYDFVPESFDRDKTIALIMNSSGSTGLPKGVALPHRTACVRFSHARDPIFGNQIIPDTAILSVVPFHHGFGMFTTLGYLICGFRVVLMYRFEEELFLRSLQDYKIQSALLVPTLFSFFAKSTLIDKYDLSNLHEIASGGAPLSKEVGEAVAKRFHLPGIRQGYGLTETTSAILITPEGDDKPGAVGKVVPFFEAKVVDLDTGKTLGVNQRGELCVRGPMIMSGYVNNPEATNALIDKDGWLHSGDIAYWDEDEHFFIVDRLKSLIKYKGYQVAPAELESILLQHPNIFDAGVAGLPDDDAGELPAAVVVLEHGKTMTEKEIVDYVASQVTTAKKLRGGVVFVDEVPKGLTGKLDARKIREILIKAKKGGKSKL
NF-kB expr up: compounds increasing NF-kB expression in human neuronal cells | fold change at 12.5 µM | 190,000 compounds, 1.6% hits | NF-kB reporter expression; active compounds read high; in the data active means fold change above about 3.3
STAT1 act: STAT1 signaling activation | AID 932 | NIH 3T3 STAT1-luciferase reporter, IFN-gamma, luminescence; 100% = IFN-gamma alone, no compound | 200,000 compounds, 2.6% hits | activation (% of control), % at 5.5 µM;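 active means activation above the screen-wide mean activation plus 3 SD, cut at about 130% in these data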;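 further: raw ratio to IFN-gamma control signal so 100% means no change and 0% no light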
APP 5'UTR act: activates APP 5'UTR luciferase reporter | SH-SY5Y APP 5'UTR luciferase reporter, luminescence; zero percent = DMSO vehicle wells | activation, % at 2 µM | 190,000 compounds, 1% hits | AID 1276;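 active means activation above a set limit, based on mean plus 3 SD of controls, cut at about 140% in these data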
FLuc act counter: affects firefly luciferase, flagging false hits in luciferase stimulation screens; P08659; ATPlite luciferase biochemical, luminescence, 10 min; 0 = ATP-free wells, 1 = DMSO control; activation factor at 10 µM; 200,000 tested, under 10 active;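 active means luciferase activation factor, scaled between plate controls, of at least 2 with compound at 10 µM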
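Assay system: Luciferase/luciferin detection reagent, cell-free biochemical luciferase assay / Read-out: luciferase activation / Benchmarks: No-ATP low control, compound-free enzyme-plus-ATP high control / Medium: PBS buffer for ATP / Detection: luminescence measurement of luciferase light output / Schedule: 10 min at ambient temperature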
Pf gamet viab: P. falciparum stage V gametocyte viability inhibition; 150,000 compounds, 0.065% hits; AID 743093; P. falciparum stage V gametocytes, ATP luminescence, 24 h; inhibition, % at 10.9 µM;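 active means inhibition above the mean plus 3 SD of compounds within the control limits, set per campaign, cut at about 38% in these data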;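 further: 0% = DMSO wells and 100% = medium only without gametocytes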
An asterisk follows results filed as active.

What do the screens show for `Cc1oc(-c2cccs2)nc1CN1CCN(Cc2ccc(F)c(F)c2)C(CCO)C1` (centres undefined)?
FLuc inh counter: -2.8; STAT1 act: 107.6; APP 5'UTR act: -10.4; FLuc act counter: 1; Pf gamet viab: 5.9

How did Cc1ccsc1/C=N/Nc1ncnc2nc[nH]c12 do in these assays?
FLuc inh counter: 25.4; NF-kB expr up: 1.99; STAT1 act: 138.2*; APP 5'UTR act: 38.8; FLuc act counter: 0.7; Pf gamet viab: -8.3

How did O=C(c1cccs1)N1CCN(c2ncc(Br)cn2)CC1 do in these assays?
Pf gamet viab: -12.9

What do the screens show for `O=C(Nc1ccc(F)cc1F)c1csc(-c2cccs2)n1`?
FLuc inh counter: 1.3; NF-kB expr up: 1.35; STAT1 act: 135.1*; APP 5'UTR act: 108.8; FLuc act counter: 1; Pf gamet viab: -16.7

What do the screens show for `c1ccc(Nc2nc(-c3cccnc3)cs2)nc1`?
FLuc inh counter: 49.3; NF-kB expr up: 5.03*; STAT1 act: 143.9*; APP 5'UTR act: 193.8*; FLuc act counter: 0.5

What do the screens show for `O=C(c1cc(-c2ccc(Cl)cc2)on1)N1CCOCC1`?
FLuc inh counter: 60.1*; NF-kB expr up: 5.05*; STAT1 act: 143.7*; APP 5'UTR act: 158.5*; FLuc act counter: 0.4; Pf gamet viab: 1.4

How did Cc1cc(/C=C2/NC(=S)NC2=O)c(C)n1-c1cccnc1 do in these assays?
FLuc inh counter: 71.2*; NF-kB expr up: 1.63; STAT1 act: 127.2; APP 5'UTR act: -1.4; FLuc act counter: 0.3; Pf gamet viab: -1.8

Results for O=C(CSC1=NCCS1)N1CCc2ccccc21 ?
FLuc inh counter: 15.6; NF-kB expr up: 3.54*; STAT1 act: 126.9; APP 5'UTR act: 85.3; FLuc act counter: 0.8; Pf gamet viab: -4.0

How did CCOC(=O)c1cc2c(C)n(-c3ccc(C)cc3)c(C)c2ccc1=O do in these assays?
FLuc inh counter: 84.3*; NF-kB expr up: 1.43; STAT1 act: 97.0; APP 5'UTR act: 114.9; FLuc act counter: 0.2; Pf gamet viab: 16.9

Results for COc1ccc(-c2cc(C(=O)O)nc3ccc4ccccc4c23)cc1OC ?
FLuc inh counter: 65.1*; NF-kB expr up: 1.26; STAT1 act: 102.1; APP 5'UTR act: 1.3; FLuc act counter: 0.3; Pf gamet viab: 13.0

Results for O=C(/C=C/c1ccco1)Nc1ccc2c(c1)OCCO2 ?
FLuc inh counter: 88.7*; NF-kB expr up: 9.17*; STAT1 act: 102.9; APP 5'UTR act: 155.9*; FLuc act counter: 0.1; Pf gamet viab: -8.2

Results for O=C(COc1ncnc2ccccc12)c1ccc2c(c1)OCCO2 ?
FLuc inh counter: 44.9; NF-kB expr up: 3.79*; STAT1 act: 142.0*; APP 5'UTR act: 170.7*; FLuc act counter: 0.6

How did CCN1CCc2nc(NC(=O)c3ccccc3)sc2C1 do in these assays?
FLuc inh counter: 45.8; NF-kB expr up: 0.4; STAT1 act: 147.2*; APP 5'UTR act: 116.1; FLuc act counter: 0.5

Results for Cc1ccc(Nc2nc(-c3ccc(O)c(O)c3)cs2)nc1 ?
FLuc inh counter: 19.4; NF-kB expr up: 9.45*; STAT1 act: 136.4*; APP 5'UTR act: -5.9; FLuc act counter: 0.8; Pf gamet viab: -16.6

How did CC(=O)NC1Sc2ccccc2N=C1c1ccccc1 (centres undefined) do in these assays?
FLuc inh counter: 26.0; NF-kB expr up: 2.66; STAT1 act: 123.9; APP 5'UTR act: 133.7; FLuc act counter: 0.7

How did OCCN=c1cc(-c2ccccc2)oc2ccc(Cl)cc12 do in these assays?
FLuc inh counter: 2.9; NF-kB expr up: 0.96; STAT1 act: 126.6; APP 5'UTR act: 43.2; FLuc act counter: 1

Results for COC(=O)c1ccc(COC(=O)c2ccccn2)cc1 ?
FLuc inh counter: 34.2; NF-kB expr up: 1.45; STAT1 act: 132.8*; APP 5'UTR act: -2.7; FLuc act counter: 0.7

Results for Cc1cc(NC2CCCCC2)n2c(n1)nc1ccccc12 ?
FLuc inh counter: -2.3; NF-kB expr up: 5.42*; STAT1 act: 103.1; APP 5'UTR act: 8.1; FLuc act counter: 1

What do the screens show for `COc1ccccc1OCCC(=O)OCC(=O)c1[nH]c(C)c(C(C)=O)c1C`?
FLuc inh counter: -5.2; NF-kB expr up: 0.9; STAT1 act: 84.5; APP 5'UTR act: -7.8; FLuc act counter: 1.1; Pf gamet viab: -19.1

How did c1ccc(-n2nnc3c(N4CCOCC4)ncnc32)cc1 do in these assays?
FLuc inh counter: 83.5*; NF-kB expr up: 2.55; STAT1 act: 90.0; APP 5'UTR act: 147.6*; FLuc act counter: 0.2; Pf gamet viab: -35.9

How did O=C(c1cc2ccccc2c(=O)o1)N1CCCCCC1 do in these assays?
FLuc inh counter: 5.3; NF-kB expr up: 1.07; STAT1 act: 116.2; APP 5'UTR act: 30.4; FLuc act counter: 0.9; Pf gamet viab: 5.5

What do the screens show for `COc1cc([N+](=O)[O-])ccc1NC(=O)CSc1nc2ccccc2n1-c1ccccc1`?
FLuc inh counter: -7.5; NF-kB expr up: 4.24*; STAT1 act: 96.3; APP 5'UTR act: 13.2; FLuc act counter: 1.1; Pf gamet viab: 16.6

Results for CC(C)(C)CC(=O)Nc1nnc(-c2cccs2)s1 ?
FLuc inh counter: 2.4; NF-kB expr up: 2.11; STAT1 act: 140.2*; APP 5'UTR act: 37.6; FLuc act counter: 1

Results for Cc1cccc(NC(=O)Nc2cccc(F)c2)n1 ?
FLuc inh counter: 3.6; NF-kB expr up: 2.47; STAT1 act: 124.6; APP 5'UTR act: 20.2; FLuc act counter: 1

What do the screens show for `O=C(Nc1cnn(Cc2ccc(Cl)cc2)c1)c1cnccn1`?
FLuc inh counter: -1.7; NF-kB expr up: 1.14; STAT1 act: 95.2; APP 5'UTR act: 2.8; FLuc act counter: 1

How did O=c1oc(-c2cccs2)nc2sc3c(c12)CCCCC3 do in these assays?
FLuc inh counter: 67.3*; STAT1 act: 99.1; APP 5'UTR act: 76.6; FLuc act counter: 0.3

Results for CC(C)(C)c1ccc(/C=N/NC(=O)c2ccccn2)cc1 ?
FLuc inh counter: 92.7*; NF-kB expr up: 2.36; STAT1 act: 58.9; APP 5'UTR act: 167.6*; FLuc act counter: 0.1; Pf gamet viab: 16.8

What do the screens show for `C/C(CC(=O)NCCCN1CCOCC1)=N\NC(=O)COc1ccc(Cl)cc1`?
FLuc inh counter: -4.6; NF-kB expr up: 0.99; STAT1 act: 105.2; APP 5'UTR act: 0.2; FLuc act counter: 1; Pf gamet viab: 23.7

What do the screens show for `O=C(CNc1ccccc1OC(F)F)N1CCc2ccccc21`?
FLuc inh counter: 10.0; NF-kB expr up: 3.21; STAT1 act: 142.6*; APP 5'UTR act: 92.5; FLuc act counter: 0.9; Pf gamet viab: -21.5

How did Cc1ccc(C(=O)Nc2sc3c(c2C(=O)O)CCCCC3)o1 do in these assays?
FLuc inh counter: 86.4*; NF-kB expr up: 1.61; STAT1 act: 108.2; APP 5'UTR act: 57.4; FLuc act counter: 0.1

How did CC(=O)NS(=O)(=O)c1ccc(NC(=O)CSc2ccccc2)cc1 do in these assays?
Pf gamet viab: 6.4

Screening results as filed in PubChem BioAssay.
